{
  "source": "ChEMBL document CHEMBL5303300",
  "about": "“EUbOPEN Chemogenomics Library - Multiplex” (2023)",
  "tested_on": "Fibroblast",
  "assay": "Multiplex assay against human fibroblast",
  "format": "toxicity, cell-based",
  "details": "number of replicates 2",
  "procedure,_shortened": "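Four dyes were applied at seeding to live cells: Hoechst33342, BioTracker Green Microtubule Cytoskeleton Dye, MitoTracker Red and Annexin V Alexa Fluor 680. Imaging after compound addition used a CQ1 microscope at 37°C and 5% CO2. CellPathfinder machine-learning gating then sorted cells into Hoechst high-intensity objects or normal cells, normal cells into healthy, pyknosed or fragmented nuclei, and pyknosed cells into mitotic or apoptotic, with tubulin, mitochondrial-mass and membrane-permeability phenotypes given as per cents of healthy-nucleus cells.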",
  "key": {"[1]": {"details": "12 h, 1 µM, compound concentration 1 uM"}, "[2]": {"details": "12 h, 10 µM, compound concentration 10 uM"}, "[3]": {"details": "24 h, 1 µM, compound concentration 1 uM"}, "[4]": {"details": "24 h, 10 µM, compound concentration 10 uM"}, "[5]": {"details": "48 h, 1 µM, compound concentration 1 uM"}, "[6]": {"details": "48 h, 10 µM, compound concentration 10 uM"}},
  "note": "Where “and” joins values, the source holds several entries; their conditions need not be identical. Equal entries are not always repeated.",
  "data": [
    {"smiles": "COc1ccc2cc(S(=O)(=O)N[C@H](CC(=O)N[C@H](Cc3ccc(CN4[C@H](C)CCC[C@@H]4C)cc3)C(=O)N(C)C(C)C)c3ccc4c(c3)OCO4)ccc2c1.Cl", "values": [
      {"measurement": "Population Apoptotic (%)", "setting": "[1]", "result": "31% and 54%"},
      {"measurement": "Population Fragmented Nuclei (%)", "setting": "[1]", "result": "17% and 21%"},
      {"measurement": "Population Healthy Nuclei (%)", "setting": "[1]", "result": "61% and 62%"},
      {"measurement": "Population Hoechst High Intensity Objects (%)", "setting": "[1]", "result": 0, "unit": "%"},
      {"measurement": "Population Membrane Permeable-Phenotype (%)", "setting": "[1]", "result": "6% and 11%"},
      {"measurement": "Population Mitochondria Different-Phenotype (%)", "setting": "[1]", "result": "2% and 1%"},
      {"measurement": "Population Mitotic Cells (%)", "setting": "[1]", "result": "68% and 45%"},
      {"measurement": "Population Normal (%)", "setting": "[1]", "result": 100, "unit": "%"},
      {"measurement": "Population Pyknosed Nuclei (%)", "setting": "[1]", "result": "20% and 16%"},
      {"measurement": "Population Tubulin-Different-Phenotype (%)", "setting": "[1]", "result": "66% and 52%"},
      {"measurement": "Total Cell Count", "setting": "[1]", "result": "155 and 275"},
      {"measurement": "Population Apoptotic (%)", "setting": "[2]", "result": "57% and 44%"},
      {"measurement": "Population Fragmented Nuclei (%)", "setting": "[2]", "result": "26% and 14%"},
      {"measurement": "Population Healthy Nuclei (%)", "setting": "[2]", "result": "52% and 66%"},
      {"measurement": "Population Hoechst High Intensity Objects (%)", "setting": "[2]", "result": 0, "unit": "%"},
      {"measurement": "Population Membrane Permeable-Phenotype (%)", "setting": "[2]", "result": "20% and 17%"},
      {"measurement": "Population Mitochondria Different-Phenotype (%)", "setting": "[2]", "result": "21% and 16%"},
      {"measurement": "Population Mitotic Cells (%)", "setting": "[2]", "result": "42% and 55%"},
      {"measurement": "Population Normal (%)", "setting": "[2]", "result": 99, "unit": "%"},
      {"measurement": "Population Pyknosed Nuclei (%)", "setting": "[2]", "result": "20% and 19%"},
      {"measurement": "Population Tubulin-Different-Phenotype (%)", "setting": "[2]", "result": "97% and 84%"},
      {"measurement": "Total Cell Count", "setting": "[2]", "result": "160 and 258"},
      {"measurement": "Population Apoptotic (%)", "setting": "[3]", "result": "43% and 66%"},
      {"measurement": "Population Fragmented Nuclei (%)", "setting": "[3]", "result": "25% and 28%"},
      {"measurement": "Population Healthy Nuclei (%)", "setting": "[3]", "result": "61% and 59%"},
      {"measurement": "Population Hoechst High Intensity Objects (%)", "setting": "[3]", "result": 0, "unit": "%"},
      {"measurement": "Population Membrane Permeable-Phenotype (%)", "setting": "[3]", "result": "0% and 5%"},
      {"measurement": "Population Mitochondria Different-Phenotype (%)", "setting": "[3]", "result": "12% and 10%"},
      {"measurement": "Population Mitotic Cells (%)", "setting": "[3]", "result": "56% and 33%"},
      {"measurement": "Population Normal (%)", "setting": "[3]", "result": 100, "unit": "%"},
      {"measurement": "Population Pyknosed Nuclei (%)", "setting": "[3]", "result": "13% and 12%"},
      {"measurement": "Population Tubulin-Different-Phenotype (%)", "setting": "[3]", "result": "64% and 56%"},
      {"measurement": "Total Cell Count", "setting": "[3]", "result": "171 and 286"},
      {"measurement": "Population Apoptotic (%)", "setting": "[4]", "result": 80, "unit": "%"},
      {"measurement": "Population Fragmented Nuclei (%)", "setting": "[4]", "result": "20% and 16%"},
      {"measurement": "Population Healthy Nuclei (%)", "setting": "[4]", "result": "56% and 57%"},
      {"measurement": "Population Hoechst High Intensity Objects (%)", "setting": "[4]", "result": "1% and 0%"},
      {"measurement": "Population Membrane Permeable-Phenotype (%)", "setting": "[4]", "result": "14% and 7%"},
      {"measurement": "Population Mitochondria Different-Phenotype (%)", "setting": "[4]", "result": "42% and 56%"},
      {"measurement": "Population Mitotic Cells (%)", "setting": "[4]", "result": "19% and 20%"},
      {"measurement": "Population Normal (%)", "setting": "[4]", "result": "98% and 99%"},
      {"measurement": "Population Pyknosed Nuclei (%)", "setting": "[4]", "result": "23% and 25%"},
      {"measurement": "Population Tubulin-Different-Phenotype (%)", "setting": "[4]", "result": "93% and 92%"},
      {"measurement": "Total Cell Count", "setting": "[4]", "result": "159 and 220"},
      {"measurement": "Population Apoptotic (%)", "setting": "[5]", "result": "77% and 72%"},
      {"measurement": "Population Fragmented Nuclei (%)", "setting": "[5]", "result": "36% and 29%"},
      {"measurement": "Population Healthy Nuclei (%)", "setting": "[5]", "result": "53% and 64%"},
      {"measurement": "Population Hoechst High Intensity Objects (%)", "setting": "[5]", "result": 0, "unit": "%"},
      {"measurement": "Population Membrane Permeable-Phenotype (%)", "setting": "[5]", "result": "2% and 3%"},
      {"measurement": "Population Mitochondria Different-Phenotype (%)", "setting": "[5]", "result": "9% and 7%"},
      {"measurement": "Population Mitotic Cells (%)", "setting": "[5]", "result": "22% and 27%"},
      {"measurement": "Population Normal (%)", "setting": "[5]", "result": "99% and 100%"},
      {"measurement": "Population Pyknosed Nuclei (%)", "setting": "[5]", "result": "9% and 5%"},
      {"measurement": "Population Tubulin-Different-Phenotype (%)", "setting": "[5]", "result": "28% and 50%"},
      {"measurement": "Total Cell Count", "setting": "[5]", "result": "326 and 194"},
      {"measurement": "Population Apoptotic (%)", "setting": "[6]", "result": "88% and 86%"},
      {"measurement": "Population Fragmented Nuclei (%)", "setting": "[6]", "result": "24% and 18%"},
      {"measurement": "Population Healthy Nuclei (%)", "setting": "[6]", "result": "62% and 65%"},
      {"measurement": "Population Hoechst High Intensity Objects (%)", "setting": "[6]", "result": "5% and 9%"},
      {"measurement": "Population Membrane Permeable-Phenotype (%)", "setting": "[6]", "result": "8% and 10%"},
      {"measurement": "Population Mitochondria Different-Phenotype (%)", "setting": "[6]", "result": "46% and 55%"},
      {"measurement": "Population Mitotic Cells (%)", "setting": "[6]", "result": "11% and 13%"},
      {"measurement": "Population Normal (%)", "setting": "[6]", "result": "94% and 90%"},
      {"measurement": "Population Pyknosed Nuclei (%)", "setting": "[6]", "result": "12% and 15%"},
      {"measurement": "Population Tubulin-Different-Phenotype (%)", "setting": "[6]", "result": "87% and 83%"},
      {"measurement": "Total Cell Count", "setting": "[6]", "result": "138 and 202"}
    ]}
  ]
}
